CHO parental Ca: counter-screen for OX1R antagonists: effect in parental CHO cells. AID 463079. inhibition, % at 5.6 µM. 330,000 compounds, 0.63% hits. parental CHO-K1, ATP-induced calcium, Fluo-8 fluorescence;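 active = inhibition above that plate's mean sample inhibition plus 3 SD, cut at about 26% in these data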;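 also: 0% = ATP-challenged DMSO wells and 100% = DMSO wells without ATP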
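Test system: untransfected parental CHO cell line. Compound: one dose, 5.6 µM nominal. Detection: intracellular calcium via Fluo-8 no-wash fluorescent dye. Measure: % inhibition. Benchmarks: ATP-challenged DMSO wells low, unchallenged DMSO wells high.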
OXTR potentiator: potentiators of human oxytocin receptor | P30559 | CHO-OTR cells, Fluo-8 calcium fluorescence, potentiator mode; 0% = oxytocin EC15, 100% = EC100 | activation, % at 3 µM | 320,000 compounds, 0.061% hits | AID 2445;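 active = activation above that plate's cutoff, the mean activation of tested compounds plus 3 SD, cut at about 6.6% in these data, passing the limit was not always enough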;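 also: 100% uses oxytocin at 75 nM as the full agonist control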
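System: human OTR in CHO cells; Also added: sub-maximal oxytocin, roughly EC15; Timing: compound 6 min at room temperature before oxytocin, 100 s read; Technique: Fluo-8 intracellular calcium fluorescence, ex 470-495, em 515-575 nm; Controls: oxytocin EC15 low and EC100 high; Replication: singlicate.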
OX1R antag-1: blocks the human orexin 1 receptor. O43613. OX1R-expressing cells, FRET antagonist read-out. inhibition, % at 6.6 µM. 330,000 compounds, 1.8% hits. AID 485270; in the data active = inhibition mostly above about 38%, no sharp cut-off; inactive = mostly below about 40%;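 also: 0% = agonist challenge alone and 100% = reference antagonist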
OX1R antag-2: human HCRTR1 antagonism | AID 434989 | O43613 | 330,000 compounds, 0.43% hits | inhibition, % at 5 µM | CHO/OX1R cells, Fluo-8 calcium fluorescence, orexin A;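 active = inhibition above its plate's threshold, mean inhibition of all tested compounds on the plate plus 3 SD, cut at about 37% in these data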;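 also: 0% = orexin A challenge wells and 100% = SB-334867-A antagonist wells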
OXTR ag: activates the human oxytocin receptor; P30559; CHO-OTR cells, Fluo-8 calcium fluorescence; normalized: DMSO 0%, oxytocin 100%; activation, % at 3 µM; 320,000 compounds, 0.32% hits; AID 2435;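 active = activation above the mean of all tested compounds plus 3 SD, cutoff set per screening run, cut at about 20% in these data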;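 also: peak over basal fluorescence ratio from a 100 s FLIPR kinetic read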
V1aR counter: activates human V1a receptor in oxytocin agonist counter-screen. P37288. activation, % at 3 µM. 320,000 compounds, 0.25% hits. CHO-V1R cells, Fluo-8 calcium fluorescence, agonist mode; 0% DMSO, 100% 3 nM vasopressin;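 active = activation above the mean activation of all tested compounds plus 3 SD, per screening run, cut at about 20% in these data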;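 also: signal is peak over basal fluorescence ratio across a 100 second FLIPR read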
Target sequence (P37288 whole entry, looked up): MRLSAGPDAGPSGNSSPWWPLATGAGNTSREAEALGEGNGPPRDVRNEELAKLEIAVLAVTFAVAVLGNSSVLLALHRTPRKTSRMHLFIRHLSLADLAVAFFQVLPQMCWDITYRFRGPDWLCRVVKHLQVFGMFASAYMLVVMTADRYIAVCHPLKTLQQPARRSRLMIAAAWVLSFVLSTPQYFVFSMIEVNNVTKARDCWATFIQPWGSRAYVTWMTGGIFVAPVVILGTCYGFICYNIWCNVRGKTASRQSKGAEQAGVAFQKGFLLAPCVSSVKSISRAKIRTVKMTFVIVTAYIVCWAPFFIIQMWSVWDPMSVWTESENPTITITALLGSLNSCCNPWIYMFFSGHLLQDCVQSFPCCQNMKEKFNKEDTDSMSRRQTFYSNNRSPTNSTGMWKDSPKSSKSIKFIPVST
* hit, by the source's call. Most compounds without a hit are left out; they make up all but 2.7% or so of the library.

SMILES	CHO parental Ca	OXTR potentiator	OX1R antag-1	OX1R antag-2	OXTR ag	V1aR counter
COc1ccc(-n2ncc3c2CC(C)(C)CC3NC(=O)c2c(C)cc(=O)oc2C)cc1 (stereo unspecified)	-8	-14	14	-16	-2	-1
CCCN1C(=O)/C(=C/c2ccc(C)o2)NC1=S	-2	-11	12	-12	0	0
C[C@@H]1CN([C@H](C)CO)C(=O)c2cccc(NS(=O)(=O)c3ccccc3)c2O[C@H]1CN(C)C	-19	-2	12	-5	2	1
COc1ccccc1N1N=C(c2ccc([N+](=O)[O-])cc2)CC1c1ccccc1 (stereo unspecified)	55*	-22	7	58*	30*	28*
Cc1ccc(O)c(NC(=S)NC(=O)Cc2ccc(Cl)cc2)c1	99*	-24	-13	107*	73*	79*
O=C(CCCNS(=O)(=O)c1cccc2nsnc12)NCc1ccccc1	-10	-2	28	-23	-1	-1
CCN(CC)CCCN1C(=O)C(O)=C(C(=O)c2cc3ccccc3o2)C1c1ccccn1 (stereo unspecified)	-5	-14	6	-13	0	0
O=C(Nc1ccc(Cl)cc1)C1CCCCN1S(=O)(=O)c1ccccc1 (stereo unspecified)	6	-7	28*	20	2	4
COc1ccccc1CC1S/C(=N/N=C/c2ccco2)NC1=O (stereo unspecified)	-19	5	15	-7	2	1
O=C(COC(=O)c1cc(Br)ccc1O)Nc1cccnc1Cl	-16	-5	5	-15	-1	0
Cc1cc(C)n2nc(Sc3ncccc3[N+](=O)[O-])nc2n1	-1	1	45*	-6	0	0
CCOc1ccccc1NC(=O)CCNS(=O)(=O)c1cccc2nsnc12	-11	3	67*	-21	0	0
COc1ccc(N2CCN(C(=O)CSc3nnc4c(C)cc5ccccc5n34)CC2)cc1	-22	-8	9	-41	1	1
CN(C)c1ccc(N=Nc2ccccc2C(=O)OCC(=O)N(C)c2ccccc2)cc1	34*	-18	21	1	6	8
O=C(CSc1nc2ccccc2s1)N1c2ccccc2Sc2ccc(Cl)cc21	5	0	45*	-4	1	1
CCCNC(=O)CC1C(=O)N(Cc2ccccc2)C(C)c2nc3ccccc3n21 (stereo unspecified)	8	-5	7	-16	-1	-1
CCc1ccc(S(=O)(=O)NCCc2csc(-c3ccccc3)n2)s1	-1	-8	41*	45	3	4
COc1cccc(NC(=O)CCc2nc(-c3ccccc3F)no2)c1	-14	4	3	0	3	3
Cc1cccn2c(=O)c3cc(C(=O)NCC4CCCO4)c(=N)n(Cc4cccnc4)c3nc12 (stereo unspecified)	-3	-2	60*	-24	-1	0
Nc1nc(N)c2nc(CNc3ccc(C(=O)NC(CCC(=O)O)C(=O)O)cc3)cnc2n1 (stereo unspecified)	-5	-6	61*	-6	0	0
Cc1ccc(S(=O)(=O)N2CCCCC2)cc1C(=O)N(CCc1ccccc1)Cc1ccccc1	-8	-11	16	-24	-1	-2
CN(C)S(=O)(=O)N1CCN(CC(O)COc2ccc3cc(Br)ccc3c2)CC1 (stereo unspecified)	40*	-16	8	11	8	14
O=[N+]([O-])c1ccc(-c2nnc3cccc(Cl)n23)cc1	-7	-2	49*	-18	-1	0
Cc1nc2c3ccccc3nc(NNC(=O)CCC(=O)NCCC(C)C)n2n1	-7	-8	14	-5	-2	0
C=CCc1ccc(O)c(-c2cc(CC=C)ccc2O)c1	40*	-8	3	47*	4	-1
SMILES	CHO parental Ca	OXTR potentiator	OX1R antag-1	OX1R antag-2	OXTR ag	V1aR counter
COC(=O)c1cc(C(=O)OCC(=O)c2ccc[nH]2)cc([N+](=O)[O-])c1	-8	-7	14	4	0	0
CN1CCN(c2ccc(S(=O)(=O)N3CCCCC3)cc2NC(=O)Cc2ccc(Cl)cc2)CC1	5	-14	8	-5	21*	26*
Cc1ccc(NC(=S)NCC2CCN(C(C)c3ccccc3)C2)cc1C (stereo unspecified)	-18	-6	17	-33	3	1
COc1ccc2c(c1O)C(=O)c1ccccc1C2=O	-3	-6	9	-2	-1	0
O=C(Cc1ccccc1Cl)Nc1ccc(S(=O)(=O)Nc2nccs2)cc1	-2	-7	3	-2	0	2
CC(C)(C)C(=O)O/N=C(\N)c1ccc([N+](=O)[O-])s1	-4	-5	19	-2	-1	0
COc1ccc(NC(=O)COC(=O)C2CCN(S(=O)(=O)c3cccs3)CC2)cc1OC	-2	-3	10	-11	3	1
Cc1ccc(C2C(/C=C3/SC(=S)NC3=O)=C(c3cccs3)Oc3ccccc32)cc1 (stereo unspecified)	8	-4	33	-6	1	0
O=C(COC(=O)c1cccc([N+](=O)[O-])c1)NC1CCCC1	-4	-1	14	12	1	1
O=C(CCN=C1NS(=O)(=O)c2ccccc21)OCc1nnc(-c2ccc([N+](=O)[O-])cc2)o1	-9	-1	63*	12	0	1
N#C/C(=C\c1ccc(Cl)c([N+](=O)[O-])c1)c1ccccn1	-20	-8	71*	-8	-2	0
O=C(NCCN1C(=O)S/C(=C\c2cccnc2)C1=O)C1CC(=O)N(Cc2ccco2)C1 (stereo unspecified)	3	-2	51	-3	0	-1
Cc1ccccc1OCC(=O)NCC(=O)OCC(=O)c1ccc([N+](=O)[O-])cc1	1	-6	50	-2	1	4
Nc1ccc(N2CCCCC2)c(S(=O)(=O)Nc2ccccc2Cl)c1	-15	-2	17	-20	-1	-1
CC(Oc1ccc(Cl)cc1)C(=O)Nc1ccc(S(=O)(=O)N2CCOCC2)cc1 (stereo unspecified)	15	-16	-3	20	30*	28*
CC(Nc1ncnc2ccccc12)c1ccccc1 (stereo unspecified)	38*	-14	6	21	11	12
O=C(c1cc(O)c(O)c([N+](=O)[O-])c1)c1ccccc1F	-10	-6	39*	-8	2	5
COc1cc(/C=C/C(=O)OCC(=O)Nc2nnc(-c3ccccc3)o2)cc(OC)c1OC	-15	-3	72*	-38	3	0
O=C(COc1ccccc1Cl)Nc1cccc(S(=O)(=O)N2CCCC2)c1	-3	-13	9	16	1	5
COCCN1CCN(C(=O)c2ccc3c(c2)S(=O)(=O)c2ccccc2C3=O)CC1	-18	-2	66*	-1	0	0
O=C(OCc1ccccc1F)c1cc2ccccc2cc1O	7	4	7	-12	1	1

Screening results: PubChem BioAssay, The Scripps Research Institute Molecular Screening Center
